High-throughput results as filed in PubChem BioAssay.
This is one part of a sample in which hits are shown more often than they occur.
E coli WT exp = growth inhibitors of wild-type E. coli, primary screen, strain BW25113, expanded library, OD600 | hit rate 0.15% among 98,000 | OD600 absorbance | growth inhibition, % at 100 µM;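 active = growth inhibition above about 50% at one test dose, limit read from the data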;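 also: growth measured after 20 h incubation at 37 °C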
MMP13 inh = human MMP13 inhibitors, primary screen, biochemical, FRET peptide cleavage; hit rate 0.07% among 65,000; MMP-13 fTHP FRET cleavage, Mca fluorescence; inhibition, % at 4 µM;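 active = inhibition above the mean of compound-free control plate wells plus 3 SD, cut at about 14% in these data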;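 also: 0% = DMSO wells and 100% = wells with reference MMP-13 inhibitor after basal subtraction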
Ec RNAP inh = E. coli RNAP inhibitors, biochemical; DNA-directed RNA polymerase subunit beta (Escherichia coli (strain K12)), P0A8V2; E. coli RNA polymerase, fluorescence transcription assay; inhibition, %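 (tested at 10 µM)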; hit rate 0.2% among 62,000; in the data active = inhibition above about 20%;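 also: 0% = enzyme without compound and 100% = no enzyme blank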
Target sequence (P0A8V2 whole entry, looked up): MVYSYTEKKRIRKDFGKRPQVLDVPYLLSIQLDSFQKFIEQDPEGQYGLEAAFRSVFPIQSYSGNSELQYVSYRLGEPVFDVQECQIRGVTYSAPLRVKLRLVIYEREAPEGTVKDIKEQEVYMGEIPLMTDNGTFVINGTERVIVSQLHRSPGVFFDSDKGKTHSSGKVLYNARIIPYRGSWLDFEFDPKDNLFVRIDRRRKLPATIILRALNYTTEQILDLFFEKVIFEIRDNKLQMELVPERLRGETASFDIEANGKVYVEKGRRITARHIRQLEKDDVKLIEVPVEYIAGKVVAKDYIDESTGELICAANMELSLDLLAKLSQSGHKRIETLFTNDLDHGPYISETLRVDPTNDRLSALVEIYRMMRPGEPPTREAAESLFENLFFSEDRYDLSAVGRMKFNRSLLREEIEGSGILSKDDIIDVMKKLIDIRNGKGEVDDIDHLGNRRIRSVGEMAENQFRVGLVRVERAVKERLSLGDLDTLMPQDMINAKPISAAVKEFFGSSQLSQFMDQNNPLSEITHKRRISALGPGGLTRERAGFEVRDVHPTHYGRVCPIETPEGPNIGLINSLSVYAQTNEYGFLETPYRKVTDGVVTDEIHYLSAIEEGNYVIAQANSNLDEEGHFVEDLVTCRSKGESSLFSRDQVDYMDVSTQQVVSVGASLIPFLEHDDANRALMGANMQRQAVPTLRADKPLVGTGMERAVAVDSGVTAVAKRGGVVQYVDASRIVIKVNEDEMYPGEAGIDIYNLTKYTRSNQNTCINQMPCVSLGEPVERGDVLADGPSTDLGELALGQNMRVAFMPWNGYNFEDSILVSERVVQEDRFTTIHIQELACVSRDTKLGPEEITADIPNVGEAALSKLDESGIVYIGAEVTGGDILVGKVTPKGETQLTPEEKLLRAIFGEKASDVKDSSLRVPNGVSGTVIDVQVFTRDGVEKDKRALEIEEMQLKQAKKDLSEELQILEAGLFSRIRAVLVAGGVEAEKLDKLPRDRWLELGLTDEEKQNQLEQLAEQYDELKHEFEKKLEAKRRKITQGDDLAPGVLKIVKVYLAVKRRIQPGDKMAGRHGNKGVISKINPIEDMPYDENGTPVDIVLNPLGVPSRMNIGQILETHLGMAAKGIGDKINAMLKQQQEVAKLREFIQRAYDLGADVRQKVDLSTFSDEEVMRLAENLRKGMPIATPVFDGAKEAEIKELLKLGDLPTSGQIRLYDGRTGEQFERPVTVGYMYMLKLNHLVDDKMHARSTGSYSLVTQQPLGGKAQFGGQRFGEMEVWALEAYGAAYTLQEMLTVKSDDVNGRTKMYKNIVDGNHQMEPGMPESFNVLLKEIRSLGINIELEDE
BAP1 block = inhibitors of BAP1 deubiquitinase, primary screen, biochemical, Ub-AMC fluorescence, kinetic | Ubiquitin carboxyl-terminal hydrolase BAP1 (Homo sapiens), Q92560 | recombinant BAP1, Ub-AMC hydrolysis fluorescence kinetic; active compounds read low | AID 436, 2006 | hit rate 0.48% among 72,000 | calls only at 20 µM;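 active = activity remaining at or below 50% of control, provided the compound also passes the data quality filters; inactive = the rest, including low values that fail the filters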;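 also: 100% = DMSO wells rate and 0% = substrate alone blank rate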
Ecoli tolC = growth inhibitors of E. coli tolC mutant, primary screen, strain BW25113 ΔtolC::kan, 384-well; growth inhibition, % at 10 µM (by protocol); OD615; hit rate 2.2% among 65,000;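 active = growth inhibition at or above a cutoff equal to the mean over every tested compound plus 3 SD, cut at about 60% in these data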;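 also: growth measured after 20 h incubation at 37 °C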
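Test system: E. coli BW25113 ΔtolC::kan bacteria; incubation: 37 °C, 20 h exposure; medium: LB broth supplemented with 50 µg/mL kanamycin; read-out basis: percent growth inhibition; signal: A615 absorbance measurement; compound: 10 µM final, single dose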
AP complement = alternative complement pathway inhibitors, primary screen, biochemical, ELISA, human serum, orthogonally pooled compounds. LPS-coated ELISA, C3 deposition; tested in compound mixtures. inhibition, % at 5 µM. hit rate 0.08% among 62,000;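 active = inhibition above 30% in each of the two pooled mixtures holding the compound, so the lower value exceeds 30%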;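 also: 0% = serum in Mg-EGTA without compound and 100% = EDTA serum blank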
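Assay system: Human serum alternative complement pathway, C3 deposition on LPS-coated wells | Incubation: 1 h serum-compound exposure at 37 °C | Doses: 5 µM per compound in ten-compound mixtures | Read-out: Percent inhibition | Technique: ELISA with HRP anti-human C3 antibody, TMB substrate, absorbance 450 nm | Replication: Two pool placements per compound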
An asterisk follows results filed as active; i = inactive; nt = no result shown.

SMILES	E coli WT exp	MMP13 inh	Ec RNAP inh	BAP1 block	Ecoli tolC	AP complement
O=C(CSc1nnc(Cc2cccs2)n1Cc1ccco1)Nc1cccc(Cl)c1	-4	1	7	i	8	11
CCC(C)(C)n1nnnc1C(c1cc2ccc(C)cc2[nH]c1=O)N(Cc1cccnc1)Cc1ccco1 (centres undefined)	-9	-3	2	i	71*	5
Cc1cccc(N=c2oc3cc(O)ccc3cc2C(N)=O)c1	8	-232	-4	nt	98*	14
CCOC(=O)c1sc(NC(=O)c2c(C)nn(Cc3ccccc3)c2C)cc1C	-12	-2	3	nt	71*	18
CC(=O)N1c2ccccc2NC2=C(C(=O)CC(c3ccccc3)C2)C1c1ccc2c(c1)OCO2 (centres undefined)	nt	nt	nt	i	nt	nt
CO[C@@]1(NC(=O)Cc2cccs2)C(=O)N2C(C(=O)O)=C(COC(N)=O)CS[C@@H]21	nt	nt	nt	nt	100*	nt
OCCN1CCN(Cc2cc(Cl)c3cccnc3c2O)CC1	21	nt	nt	nt	nt	nt
Fc1ccccc1OCCSc1nnnn1-c1ccccc1	1	1	8	i	49	0
O=C(NCC1CCCO1)c1sc(=S)n2c1[nH]c(=O)c1ccc(C(=O)N3CCCCC3)cc12 (centres undefined)	-9	4	16	i	67*	21
O=C(Nc1nc2ccccc2n1CCOc1ccc(Cl)cc1)c1ccco1	1	1	1	i	77*	11
CCCOC(=O)c1ccc(Oc2c(-c3ccc(O)cc3O)n[nH]c2C)cc1	15	2	2	i	100*	18
CCn1cc(C(=O)NCc2cccc(F)c2)c(=O)c2cc(F)c(N3CCN(C(=O)c4ccco4)CC3)cc21	91*	nt	nt	nt	nt	nt
COc1ccc(Cl)cc1N1Cc2ccccc2C1	-13	nt	nt	nt	nt	nt
C=CCn1c(SCc2nc3ccccc3c(=O)[nH]2)nc2ccccc2c1=O	-7	nt	nt	nt	nt	nt
O=C(Nc1ccc2oc(-c3ccc4ccccc4c3)nc2c1)c1ccc(Cl)c([N+](=O)[O-])c1	nt	nt	nt	i	nt	nt
COc1ccc(-n2c(C)nc3c(cnn3-c3ccc(Cl)cc3)c2=O)cc1	-2	-2	9	i	75*	11
CSc1ncc(Cl)c(C(=O)C(C#N)c2nc3c(C)cc(C)cc3c(=O)[nH]2)n1 (centres undefined)	-11	-21	-1	i	96*	30
CC(C)=C(C#N)c1nc2ccccc2s1	2	2	9	i	1	-12
CC(=O)OC1CCC2(C)C(CCC3C2CCC2(C)C3CC(O)C2(O)C(C)=O)C1 (centres undefined)	nt	nt	nt	i	nt	nt
CCOc1ccc(-c2n[nH]c(C)c2Oc2ccccc2OC)c(O)c1	11	2	0	i	95*	8
N#Cc1nc(Cc2cccc3ccccc23)oc1NCc1ccc(F)cc1	4	-7	9	i	71*	-2
CC(Oc1ccc(Br)cc1)C(=O)N1CCc2ccccc21 (centres undefined)	-2	-1	-9	i	20	-2
Cc1cc2nn(-c3ccccc3)nc2cc1NC(=O)c1ccc(Br)o1	nt	nt	nt	i	nt	nt
COc1cc(-c2nnc(-c3ccncc3)o2)ccc1OCc1ccccc1	-8	-11	8	i	-26	-7
COc1ccc(C(=O)NCc2n[nH]c(=S)n2-c2ccccc2)c(OC)c1	nt	nt	nt	i	nt	nt
SMILES	E coli WT exp	MMP13 inh	Ec RNAP inh	BAP1 block	Ecoli tolC	AP complement
COc1cc(C(=S)N2CCOCC2)ccc1OC(=O)c1ccc([N+](=O)[O-])cc1	nt	nt	nt	i	nt	nt
O=C(c1ccccc1)c1cccc(NC(=O)C2CC2)c1	-1	nt	nt	nt	nt	nt
Cc1csc2ncc(C(=O)Nc3ccon3)c(=O)n12	1	-179	24*	nt	-37	15
Cc1ccccc1NC(=O)c1c(-c2ccccc2)noc1C	-1	-4	8	i	1	-10
Cc1ccc(Cl)cc1N1CCN(C(=O)CCS(=O)(=O)c2cccc3nonc23)CC1	nt	4	0	nt	61*	14
Cc1cccc(OCCn2c(NC(=O)c3ccco3)nc3ccccc32)c1	-6	3	3	i	98*	0
Cc1cc(OCC(O)CN2CCN(c3ccc(F)cc3)CC2)cc(C)c1Cl (centres undefined)	nt	nt	nt	i	nt	nt
CC(C)(C)c1ccc(O)c(N)c1	3	7	24*	nt	-1	-4
O=Nc1c2nc3ccccc3n(O)c-2c2ccccc12	2	-1	-2	i	87*	13
CCOc1cc2c(c([N+](=O)[O-])c1)NC(c1ccc([N+](=O)[O-])cc1)C1CC=CC21 (centres undefined)	nt	nt	nt	i	nt	nt
O=C(Nc1cccc(-c2nc3ccccc3o2)c1)c1cccc(I)c1	nt	nt	nt	i	nt	nt
O=C(C1CCN(Cc2cc(Cl)ccc2O)CC1)N1CCN(Cc2ccccc2)CC1	4	3	10	i	95*	-12
O=C(N/N=C/C1CCCCC1)c1cc(Cl)ccc1O	50*	nt	nt	nt	nt	nt
COc1ccc(CN(CCC2(c3ccccc3)CCOC(C)(C)C2)C(C)=O)cc1OC (centres undefined)	nt	nt	nt	i	nt	nt
COC(=O)c1ccc(/C(O)=C(\C#N)c2nc3ccccc3s2)cc1	-6	2	9	i	65*	-6
CCOc1ccc(S(=O)(=O)Nc2cccc(Cl)c2)cc1	nt	-8	3	i	73*	6
CCCn1c(=O)c(C(=O)Nc2nnc(C)s2)c(O)c2ccccc21	nt	2	3	i	80*	13
COc1ccc(NC(=O)c2cc3ccccc3o2)c(OC)c1	nt	nt	nt	i	nt	nt
CCN(C(=O)CN1C(=O)c2ccccc2C1=O)c1ccccc1C	nt	nt	nt	i	nt	nt
COc1cccc2sc(=NC(=O)c3ccc(S(=O)(=O)N(C)C)cc3)n(C)c12	nt	nt	nt	i	nt	nt
CC(C)c1ccc(O)c(N)c1	0	8	6	i	0	24
CCCCCCCC/C=C\CCCCCCCC(=O)NCCO	nt	nt	nt	i	nt	nt
CCCOc1ccc(C2C(C(=O)c3ccc(C)o3)=C(O)C(=O)N2Cc2cccnc2)cc1 (centres undefined)	nt	-1	6	i	67*	14
O=C(NCc1ccco1)c1cnn2c1NC(c1ccc(Br)cc1)CC2C(F)(F)F (centres undefined)	3	-3	2	i	68*	-6
COc1c(N2CCN(C(=S)Nc3ccc(F)cc3)C(C)C2)c(F)cc2c(=O)c(C(=O)O)cn(C3CC3)c12 (centres undefined)	99*	nt	nt	nt	nt	nt
Cc1ccc(OCCn2c(NC(=O)c3ccco3)nc3ccccc32)cc1	-9	2	nt	i	-5	nt
CC1=C(C(=O)OCC2CCCCC2)C(c2ccc(Cl)cc2)NC(=O)N1 (centres undefined)	nt	nt	nt	i	nt	nt
Cc1cccc(C(=O)CC(=O)c2cc(Cl)ccc2O)c1	49	nt	nt	nt	nt	nt
CC(C)(C)c1cc(C(F)(F)F)nc(SCCCNC(=O)c2ccco2)n1	7	4	2	i	100*	5
